Article PMC10938441 (ACS Omega, 2024)

Key:
[1] = Cytotoxicity, MTT reduction assay in HepG2 cells; type: cell-based; conditions: human, HepG2 cells, CC50 (HepG2)
Summary of the method: (§1)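 HepG2 cells grown at 37 °C, 5% CO2 in DMEM with streptomycin (40 mg/L) and 10% heat-inactivated FBS. Seeded at 1 × 10^3 cells/well, then exposed to serial dilutions of test compound for 72 h, each concentration in triplicate. MTT added for 4 h; formazan dissolved in isopropanol, read at OD570. Viability expressed as % of vehicle control; CC50 fitted from % viability vs log concentration.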

[2] = Cytotoxicity, methylene blue staining in Calu-3 cells; type: cell-based; conditions: human, Calu-3 cell monolayers
Summary of the method: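 Calu-3 monolayers (2 × 10^4 cells/well) exposed to test compound at several concentrations for 72 h at 37 °C, 5% CO2, triplicate per concentration. Cells PBS-washed, then fixed and stained 1 h at 37 °C with HBSS + 1.25% glutaraldehyde + 0.6% methylene blue. Rinsed with water; dye eluted 15 min at room temperature (50% ethanol, 49% PBS, 1% acetic acid); A660 read. CC50 fitted from % viability vs log concentration.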

[3] = system: SARS-CoV-2; type: cell-based, SARS-CoV-2 B.1 lineage; conditions: correlation between anti-SARS-CoV-2 activity (EC50) and HepG2 cytotoxicity (CC50)
[4] = system: HepG2 cell lines; experiment: Cytotoxicity, MTT reduction assay in HepG2 cells; type: cell-based; conditions: read-out: CC50 (HepG2), 72 h
Summary of the method: as §1

Compound `Cc1c(-c2ccc(-c3ccccc3F)cc2)nc2ccc(F)cc2c1C(=O)O` [brequinar] has a CC50 at 72 h [1] of 17 ± 4 µM and a CC50 at 72 h [2] of 48 ± 2 µM.

`CC(C)=CCC1=C(O)C(=O)c2ccccc2C1=O` [lapachol] showed a selectivity index [3] of 47 ± 7, a CC50 at 72 h [1] of 71 ± 9 µM and a CC50 at 72 h [2] of 67 ± 2 µM.

With `C/C(O)=C(\C#N)C(=O)Nc1ccc(C(F)(F)F)cc1` [teriflunomide] the CC50 at 72 h [1] was 164 µM, the CC50 [4] was 160 ± 20 µM and the CC50 at 72 h [2] was 59 ± 2 µM.
